Active and inactive are the calls of the source. The rule behind the calls is not given here.
What was measured:
[1] = Cytotoxicity against human MT4 cells; format: cell-based
How it was run: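 Uninfected MT-4 cells were run in parallel with the antiviral plates: serial compound concentrations from 50 mM DMSO stocks, 4 days at 37 °C, viability by MTT. CC50 is the concentration cutting viability by 50%, as the mean of ≥2 separate experiments.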

[2] = tested on: Human immunodeficiency virus 1; test: Antiviral activity against HIV1 3B infected in MT4 cells by MTT; format: functional, organism-based; settings: Human immunodeficiency virus 1, 3B
How it was run: (§1)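 MT-4 cells at 1 × 10^5 cells/mL were infected at MOI 0.02 with virus stocks pre-titrated in MT-4 cells (CCID50) and immediately plated onto serial compound dilutions. Compound stocks were 50 mM in DMSO. Viable cells were counted by MTT after 4 days at 37 °C. EC50 is the concentration giving 50% protection from viral cytopathicity, as the mean of ≥2 separate experiments.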

[3] = Selectivity index, ratio of CC50 for human MT4 cells to EC50 for HIV1 3B; format: functional
[4] = tested on: Human immunodeficiency virus 2; test: Antiviral activity against HIV2 ROD infected in MT4 cells by MTT; format: functional, organism-based; settings: Human immunodeficiency virus 2, ROD; how it was run: as §1
[5] = tested on: Human immunodeficiency virus 1; test: Antiviral activity against HIV1 RES056 infected in MT4 cells by MTT; format: functional, organism-based; settings: Human immunodeficiency virus 1, RES056, MT4; how it was run: as §1
[6] = Selectivity index, ratio of CC50 for human MT4 cells to EC50 for HIV1 RES056
MT4 = test: as above

Row | Structure (SMILES) | CC50 [1] [µM] | EC50 [2] [µM] | Ratio CC50/EC50 [3] | EC50 [4] [µM] | EC50 [5] [µM] | Ratio CC50/EC50 [6] | Activity (MT4)
1 | COc1ccc(C(=O)CSc2nc(Cc3cc(C(F)(F)F)cc(C(F)(F)F)c3)c(C)c(=O)[nH]2)cc1 | > 242 | 46.1 | >5 | > 242 |  |  | 
2 | COc1ccc(C(=O)CSc2nc(Cc3cccc(Br)c3)c(C)c(=O)[nH]2)cc1 | ≥ 196 | 0.89 | >=220 | 203 |  |  | 
3 | CCc1c(C(c2ccccc2)c2ccccc2)nc(SCC(=O)c2ccc(OC)cc2)[nH]c1=O | > 266 | 3.49 | >76 | > 266 |  |  | 
4 | CCc1c(Cc2ccc(Br)cc2)nc(SCC(=O)c2ccc(OC)cc2)[nH]c1=O | > 264 | 7.94 | >33 | > 264 |  |  | 
5 | CCc1c(Cc2cc(C)cc(C)c2)nc(SCC(=O)c2ccc(OC)cc2)[nH]c1=O | ≥ 239 | 0.018 | >=13278 | 52.8 | > 239 |  | 
6 | Cc1c(Cc2cccc3ccccc23)nc(SCC(=O)c2ccccc2)[nH]c1=O | ≥ 305 | 0.22 | >=1386 | ≥ 42.2 |  |  | 
7 | CCc1c(Cc2cccc(Br)c2)nc(SCC(=O)c2ccc(OC)cc2)[nH]c1=O | 142 | 0.16 | 887 | > 142 |  |  | 
8 | COc1ccc(C(=O)CSc2nc(C(c3ccccc3)c3ccccc3)c(C)c(=O)[nH]2)cc1 | > 274 | 1.38 | >199 | > 274 |  |  | 
9 | COc1ccc(C(=O)CSc2nc(Cc3ccc(Br)cc3)c(C)c(=O)[nH]2)cc1 | > 272 | 8.97 | >30 | ≥ 226 |  |  | 
10 | COc1ccc(C(=O)CSc2nc(Cc3ccccc3Br)c(C)c(=O)[nH]2)cc1 | > 272 | 0.63 | >432 | > 272 |  |  | 
11 | CCc1c(Cc2cc(C(F)(F)F)cc(C(F)(F)F)c2)nc(SCC(=O)c2ccc(OC)cc2)[nH]c1=O | > 236 | 0.79 | >299 | > 236 |  |  | 
12 | CCc1c(Cc2ccc(-c3ccccc3)cc2)nc(SCC(=O)c2ccc(OC)cc2)[nH]c1=O | > 266 | > 266 |  | > 266 |  |  | 
13 | CCc1c(Cc2ccccc2Br)nc(SCC(=O)c2ccc(OC)cc2)[nH]c1=O | 187 | 0.04 | 4675 | > 187 |  |  | 
14 | Cc1cn([C@H]2C[C@H](N=[N+]=[N-])[C@@H](CO)O2)c(=O)[nH]c1=O [ZIDOVUDINE] | > 93.5 | 0.005 | >17990 |  | 0.006 | >15592 | 
15 | COc1ccc(C(=O)CSc2nc(Cc3cc(C)cc(C)c3)c(C)c(=O)[nH]2)cc1 | > 308 | 0.054 | >5704 | 60.6 | > 308 |  | inactive
16 | CCc1c(Cc2cc(C)cc(C)c2)nc(SCC(=O)c2ccccc2)[nH]c1=O | > 318 | 0.01 | >31800 | 154 | 19.8 | >16 | 
17 | COc1ccc(C(=O)CSc2nc(Cc3c(Cl)cccc3Cl)c(C)c(=O)[nH]2)cc1 | > 278 | 0.044 | >6318 | > 278 |  |  | 
18 | COc1ccc(C(=O)CSc2nc(Cc3cccc(O)c3)c(C)c(=O)[nH]2)cc1 | 70 | 4.44 | 16 | > 59 |  |  | 
19 | O=C1Nc2ccc(Cl)cc2C(C#CC2CC2)(C(F)(F)F)O1 (single isomer, unassigned) [EFAVIRENZ] | > 6.34 |  |  |  |  |  | 
20 | CC(C)Nc1cccnc1N1CCN(C(=O)c2cc3cc(NS(C)(=O)=O)ccc3[nH]2)CC1 [DELAVIRDINE] | > 3.62 | 0.072 | >50 |  | > 3.62 |  | 

From ChEMBL document CHEMBL1144854, “Synthesis and biological evaluation of novel 6-substituted 5-alkyl-2-(arylcarbonylmethylthio)pyrimidin-4(3H)-ones as potent non-nucleoside HIV-1 reverse transcriptase inhibitors” (Bioorg Med Chem, 2008)
